16 molecules from ChEMBL document CHEMBL3259711, “Synthesis, anti-HIV and cytostatic evaluation of 3'-deoxy-3'-fluorothymidine (FLT) pro-nucleotides” (Bioorg Med Chem Lett, 2014) can be followed below.

Series [1] concerns Human immunodeficiency virus 1. The series can be described thus: Antiretroviral activity against HIV-1 3B infected in human CEM/0 cells expressing thymidine kinase assessed as inhibition of virus-induced giant cell formation after 4 to 5 days by microscopic analysis. The series is classed as functional, organism-based. As to conditions: Human immunodeficiency virus 1, 3B, CCRF-CEM. In a few lines: (§1)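 CEM cells (~3 × 10⁵/mL; wild-type or thymidine kinase-deficient) infected with 100 CCID₅₀/mL HIV-1(IIIB) or HIV-2(ROD) with serial compound dilutions; 4–5 days at 37 °C, humidified CO₂. Syncytium (giant cell) formation scored microscopically; EC₅₀ = concentration inhibiting giant cell formation by 50%. Means of at least 2–3 independent experiments.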

Series [2] relates to Human immunodeficiency virus 2. The series can be described thus: Antiretroviral activity against HIV-2 ROD infected in human CEM/0 cells expressing thymidine kinase assessed as inhibition of virus-induced giant cell formation after 4 to 5 days by microscopic analysis. The series is classed as functional, organism-based. As to conditions: Human immunodeficiency virus 2, ISOLATE ROD, CCRF-CEM. In a few lines:
as §1

Series [3] has as its system Human immunodeficiency virus 2. In words: Antiretroviral activity against HIV-2 ROD infected in thymidine kinase-deficient human CEM cells assessed as inhibition of virus-induced giant cell formation after 4 to 5 days by microscopic analysis. Type of series: functional, organism-based. The conditions noted are these: Human immunodeficiency virus 2, ISOLATE ROD, CCRF-CEM. The method in brief:
as §1

For series [4], the system named is CCRF-CEM. In words: Cytostatic activity against human CEM/0 cells expressing thymidine kinase assessed as inhibition of cell proliferation after 48 hrs by Coulter counter analysis. Type of series: functional, cell-based. In a few lines: (§2)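 Tumour cells ((5–7.5) × 10⁴ per well) grown with test compound for 48 h at 37 °C, humidified CO₂; cells counted by Coulter counter. IC₅₀ = concentration inhibiting proliferation by 50%. Means of at least 2–3 independent experiments.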

The subject of series [5] is CCRF-CEM. The series can be described thus: Cytostatic activity against thymidine kinase-deficient human CEM cells assessed as inhibition of cell proliferation after 48 hrs by Coulter counter analysis. The series is classed as functional, cell-based. The method in brief: as §2
For a further series, the system named is L1210. In words: Cytostatic activity against mouse L1210 cells assessed as inhibition of cell proliferation after 48 hrs by Coulter counter analysis. The series is classed as functional, cell-based. The conditions noted are these: L1210, 48 h. In a few lines: as §2
Series [6] can be described thus: Cytostatic activity against human CEM/0 cells expressing thymidine kinase assessed as inhibition of cell proliferation at EC50 after 48 hrs by Coulter counter analysis. Type of series: cell-based. The conditions noted are these: ccrf-cem.
The test system of series [7] is CCRF-CEM. The series can be described thus: Cytostatic activity against thymidine kinase-deficient human CEM cells assessed as inhibition of cell proliferation at EC50 after 48 hrs by Coulter counter analysis. The series is classed as cell-based.
In series [8] the test system is Human immunodeficiency virus 2. The series can be described thus: Ratio of EC50 for HIV-2 ROD infected in thymidine kinase-deficient human CEM cells to EC50 for HIV-2 ROD infected in human CEM/0 cells expressing thymidine kinase. Type of series: functional, ISOLATE ROD, CCRF-CEM.

A word on the EC50: it is the concentration at which the effect is half-maximal. As a reminder, the IC50 is the midpoint of a concentration-inhibition curve.

Bounds are passed on as bounds.

Consider `COC(=O)[C@H](C)NP(=O)(OC[C@H]1O[C@@H](n2cc(C)c(=O)[nH]c2=O)C[C@@H]1F)Oc1ccccc1` (some centres undefined), for which the EC50 in series [1] was 0.55 µM; in series [2] it was 1.3 µM; in [3], 4.7 µM. Moreover, the IC50 in the series with CCRF-CEM [4] is greater than 250 µM; in the series on CCRF-CEM [5], greater than 250 µM; in the series on L1210, 8.2 µM.
For `CCOC(=O)[C@H](C)NP(=O)(OC[C@H]1O[C@@H](n2cc(C)c(=O)[nH]c2=O)C[C@@H]1F)Oc1ccccc1` (some centres undefined), the EC50 in [1] came out at 0.1 µM; in series [2], 0.24 µM; in series [3] it was 1.3 µM. Also, the results for the half-maximal inhibitory concentration (IC50) in the series with CCRF-CEM [4], in the series on CCRF-CEM [5] and in the series on L1210 were greater than 250 µM, greater than 250 µM and 4.4 µM, respectively.
Turning to `Cc1cn([C@H]2C[C@H](F)[C@@H](COP(=O)(N[C@@H](C)C(=O)OC(C)C)Oc3ccccc3)O2)c(=O)[nH]c1=O` (some centres undefined), the EC50 in series [1] came out at 0.75 µM; in series [2] it was 1.1 µM; in series [3], 28 µM. Also, the results for the IC50 in the series with CCRF-CEM [4], in the series with CCRF-CEM [5] and in the series on L1210 were 145 µM, greater than 250 µM and 23 µM, respectively.
In the case of `Cc1cn([C@H]2C[C@H](F)[C@@H](COP(=O)(N[C@@H](C)C(=O)OC(C)(C)C)Oc3ccccc3)O2)c(=O)[nH]c1=O` (some centres undefined), the EC50 in series [1] was 0.29 µM; in series [2] it was 0.9 µM; in [3], greater than 50 µM. Moreover, the IC50 is 124 µM in the series on CCRF-CEM [4], greater than 250 µM in the series with CCRF-CEM [5] and 6.3 µM in the series on L1210.
Consider `Cc1cn([C@H]2C[C@H](F)[C@@H](COP(=O)(N[C@@H](C)C(=O)OCc3ccccc3)Oc3ccccc3)O2)c(=O)[nH]c1=O` (some centres undefined), for which the results for the EC50 in [1], in series [2] and in series [3] were 0.13 µM, 0.18 µM and 2 µM, respectively. Moreover, the concentration for half-maximal inhibition (IC50) in the series with CCRF-CEM [4] amounted to 117 µM; in the series on CCRF-CEM [5], 172 µM; with L1210, 5.8 µM.
Regarding `COC(=O)[C@H](C)NP(=O)(OC[C@H]1O[C@@H](n2cc(C)c(=O)[nH]c2=O)C[C@@H]1F)Oc1cccc2ccccc12` (some centres undefined), the 50% effective concentration (EC50) was found to be 0.43 µM in series [1], 0.65 µM in series [2] and 3 µM in series [3]. Also, the IC50 is 66 µM in the series with CCRF-CEM [4], 112 µM in the series with CCRF-CEM [5] and 3 µM with L1210.
Consider `CCOC(=O)[C@H](C)NP(=O)(OC[C@H]1O[C@@H](n2cc(C)c(=O)[nH]c2=O)C[C@@H]1F)Oc1cccc2ccccc12` (some centres undefined), for which the EC50 in series [1] worked out at 0.16 µM; in series [2], 0.18 µM; in [3] it was 5.2 µM. The concentration for half-maximal inhibition (IC50) stood at 81 µM with CCRF-CEM [4], 138 µM with CCRF-CEM [5] and 6 µM with L1210.
As for `Cc1cn([C@H]2C[C@H](F)[C@@H](COP(=O)(N[C@@H](C)C(=O)OC(C)C)Oc3cccc4ccccc34)O2)c(=O)[nH]c1=O` (some centres undefined), the results for the EC50 in series [1], in series [2] and in series [3] were 0.56 µM, 1 µM and greater than 50 µM, respectively. For the same molecule, the IC50 in the series on CCRF-CEM [4] is 206 µM; with CCRF-CEM [5], greater than 250 µM; with L1210, 24 µM.
Turning to `Cc1cn([C@H]2C[C@H](F)[C@@H](COP(=O)(N[C@@H](C)C(=O)OC(C)(C)C)Oc3cccc4ccccc34)O2)c(=O)[nH]c1=O` (some centres undefined), the results for the EC50 in [1], in series [2] and in [3] were 2.3 µM, 4.7 µM and greater than 50 µM, respectively. In addition, the figures for the IC50 in the series on CCRF-CEM [4], in the series with CCRF-CEM [5] and with L1210 were 148 µM, greater than 250 µM and 36 µM, respectively.
On to `Cc1cn([C@H]2C[C@H](F)[C@@H](COP(=O)(N[C@@H](C)C(=O)OC3CCCCC3)Oc3cccc4ccccc34)O2)c(=O)[nH]c1=O` (some centres undefined), for which the EC50 turned out to be 0.048 µM in series [1], 0.14 µM in series [2] and 2 µM in series [3]. Besides, the values for the concentration for half-maximal inhibition (IC50) in the series on CCRF-CEM [4], with CCRF-CEM [5] and in the series with L1210 were 13 µM, 20 µM and 2.9 µM, respectively. Besides, the Activity entry (in [6]; in the series with CCRF-CEM [7]) was “Non-toxic” in each case.
Regarding `Cc1cn([C@H]2C[C@H](F)[C@@H](COP(=O)(N[C@@H](C)C(=O)OCC(C)(C)C)Oc3cccc4ccccc34)O2)c(=O)[nH]c1=O` (some centres undefined), the EC50 turned out to be 0.032 µM in series [1], 0.08 µM in series [2] and 0.87 µM in series [3]. Further, the half-inhibitory concentration (IC50) in the series with CCRF-CEM [4] was 14 µM; in the series with CCRF-CEM [5], 20 µM; in the series on L1210, 1.9 µM. Moreover, the Activity entry (in [6]; with CCRF-CEM [7]) was “Non-toxic” each time. For the same molecule, in [8], the Ratio EC50 was 10.
Regarding `Cc1cn([C@H]2C[C@H](F)[C@@H](COP(=O)(N[C@@H](C)C(=O)OCc3ccccc3)Oc3cccc4ccccc34)O2)c(=O)[nH]c1=O` (some centres undefined), the EC50 in series [1] is 0.12 µM; in series [2], 0.18 µM; in series [3], 2.1 µM. In addition, the results for the IC50 in the series with CCRF-CEM [4], with CCRF-CEM [5] and in the series on L1210 were 54 µM, 57 µM and 5.2 µM, respectively.
As for `COP(=O)(N[C@@H](C)C(=O)OCc1ccccc1)OC[C@H]1O[C@@H](n2cc(C)c(=O)[nH]c2=O)C[C@@H]1F` (some centres undefined), the values for the concentration giving a half-maximal response (EC50) in [1], in [2] and in series [3] were 0.65 µM, 1.6 µM and 89 µM, respectively. Further, the IC50 in the series on CCRF-CEM [4] was 100 µM; in the series on CCRF-CEM [5], greater than 250 µM; with L1210, 43 µM.
As to `Cc1cn([C@H]2C[C@H](F)[C@@H](COP(=O)(N[C@@H](C)C(=O)OCc3ccccc3)N[C@@H](C)C(=O)OCc3ccccc3)O2)c(=O)[nH]c1=O`, the EC50 came to 0.036 µM in [1], 0.13 µM in series [2] and 1 µM in series [3]. Besides, the IC50 turned out to be 17 µM in the series on CCRF-CEM [4], 22 µM with CCRF-CEM [5] and 1.2 µM with L1210. The Activity result (in series [6]; in the series with CCRF-CEM [7]) was “Non-toxic” throughout.
`Cc1cn([C@H]2C[C@H](F)[C@@H](COP(=O)(N[C@@H](C)C(=O)OCC(C)(C)C)N[C@@H](C)C(=O)OCC(C)(C)C)O2)c(=O)[nH]c1=O`: the half-maximal effective concentration (EC50) in series [1] came to 0.017 µM; in [2], 0.045 µM; in series [3], 20 µM. For the same molecule, the values for the IC50 with CCRF-CEM [4], with CCRF-CEM [5] and in the series on L1210 were 66 µM, 43 µM and 3.8 µM, respectively.
Take `Cc1cn([C@H]2C[C@H](F)[C@@H](CO)O2)c(=O)[nH]c1=O` [ALOVUDINE]: the EC50 in series [1] was 0.0062 µM; in series [2], 0.018 µM; in [3] it was greater than 50 µM. Further, the concentration for half-maximal inhibition (IC50) in the series with CCRF-CEM [4] is 39 µM; with CCRF-CEM [5], greater than 250 µM; in the series on L1210, 0.081 µM. The Ratio EC50 in series [8] was greater than 1000.
